The target in one experiment is Deoxyribonuclease-1 (Bos taurus, UniProt P00639). Description: Inhibition of bovine pancreas DNase 1 assessed as undigested supercoiled pBR322 DNA concentration. A digest of the protocol:
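Restriction enzyme or nuclease activity followed as the remaining undigested supercoiled pBR322 DNA (or RNA) after reaction.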

The target of experiment [1] is T1, DNA topoisomerase 1 (Homo sapiens, UniProt P11387).
T1 sequence (P11387 whole entry): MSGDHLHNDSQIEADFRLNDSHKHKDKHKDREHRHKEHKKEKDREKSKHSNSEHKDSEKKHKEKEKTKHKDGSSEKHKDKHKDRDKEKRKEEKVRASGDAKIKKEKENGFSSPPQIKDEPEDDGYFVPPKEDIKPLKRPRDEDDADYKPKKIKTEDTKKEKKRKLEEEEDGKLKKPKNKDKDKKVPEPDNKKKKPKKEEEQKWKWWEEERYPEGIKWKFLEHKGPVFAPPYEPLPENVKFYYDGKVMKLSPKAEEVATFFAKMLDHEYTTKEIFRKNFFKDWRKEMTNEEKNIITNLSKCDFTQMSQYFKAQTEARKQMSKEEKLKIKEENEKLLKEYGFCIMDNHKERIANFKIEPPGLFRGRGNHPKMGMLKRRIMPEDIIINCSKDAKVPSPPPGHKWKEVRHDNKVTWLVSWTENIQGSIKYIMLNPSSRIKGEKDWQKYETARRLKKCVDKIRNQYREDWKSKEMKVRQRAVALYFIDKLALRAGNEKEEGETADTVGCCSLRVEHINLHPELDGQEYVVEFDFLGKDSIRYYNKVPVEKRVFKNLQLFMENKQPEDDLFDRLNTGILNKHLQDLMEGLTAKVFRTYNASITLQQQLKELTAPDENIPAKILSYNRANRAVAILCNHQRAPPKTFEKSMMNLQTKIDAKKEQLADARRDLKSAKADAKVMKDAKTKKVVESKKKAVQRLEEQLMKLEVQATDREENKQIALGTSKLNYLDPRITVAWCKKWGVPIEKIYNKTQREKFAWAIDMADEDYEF
Description: Inhibition topoisomerase 1 in human A549 cells assessed as conversion of supercoiled pBR322 DNA to relaxed form. Format: cell-based. A digest of the protocol: (§1)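 Topo I source: crude extract from cells grown 5 days, PBS-washed and pelleted (1 × 10^6 cells), then lysed 30 min on ice in Tris-HCl pH 7.5 buffer with MgCl2, EGTA, AEBSF, β-mercaptoethanol, 0.5% CHAPS and 10% glycerin. The cleared supernatant relaxes supercoiled pBR322 DNA. Products are resolved on agarose gel and scored by densitometry.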

Experiment [2] has as its target T1, DNA topoisomerase 1. Description: Inhibition topoisomerase 1 in human COLO201 cells assessed as conversion of supercoiled pBR322 DNA to relaxed form. Format: cell-based. In a few lines:
as §1

Experiment [3] deals with T1, DNA topoisomerase 1. Description: Inhibition topoisomerase 1 in human HeLa cells assessed as conversion of supercoiled pBR322 DNA to relaxed form. Format: cell-based. A digest of the protocol:
as §1

Sequence of Deoxyribonuclease-1 (P00639 whole entry): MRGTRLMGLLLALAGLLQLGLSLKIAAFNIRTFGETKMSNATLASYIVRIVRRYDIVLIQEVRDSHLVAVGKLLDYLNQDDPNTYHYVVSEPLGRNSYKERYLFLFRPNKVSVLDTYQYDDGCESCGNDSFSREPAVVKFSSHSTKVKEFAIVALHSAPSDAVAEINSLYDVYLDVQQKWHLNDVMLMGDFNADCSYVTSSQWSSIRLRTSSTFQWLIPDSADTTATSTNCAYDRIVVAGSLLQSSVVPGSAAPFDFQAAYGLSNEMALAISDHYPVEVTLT

Broadly, the IC50 is the point on the concentration scale where inhibition reaches its midpoint. In the case of `CC[C@@]1(O)C(=O)OCc2c1cc1n(c2=O)Cc2cc3ccccc3nc2-1` [CAMPTOTHECIN], the IC50 at Deoxyribonuclease-1 is more than 300 µM.

Take `O=C1Oc2cc(O)ccc2/C1=C\c1ccc(O)cc1` [ISOAUROSTATIN]: the concentration for half-maximal inhibition (IC50) at Deoxyribonuclease-1, at DNA topoisomerase 1 [1], on DNA topoisomerase 1 [2] and on DNA topoisomerase 1 [3] was more than 400 µM throughout.

As for `C=C1NC(=O)C(C)C(CCC(C)C(=O)/C=C/C(C)=C/CC(C)CCCCCCC)OC(=O)[C@H](CC(OS(=O)(=O)O)C(N)=O)NC(=O)[C@@H](C)CNC1=O` (stereo not given in full) [TOPOSTATIN], the half-maximal inhibitory concentration (IC50) was more than 250 µM on Deoxyribonuclease-1, 55 µM at DNA topoisomerase 1 [1], 50 µM at DNA topoisomerase 1 [2] and 29 µM on DNA topoisomerase 1 [3].

For `COc1cccc2c1C(=O)c1c(O)c3c(c(O)c1C2=O)C[C@@](O)(C(=O)CO)C[C@@H]3O[C@H]1C[C@H](N)[C@H](O)[C@H](C)O1` [DOXORUBICIN], the half-maximal inhibitory concentration (IC50) at Deoxyribonuclease-1 is more than 200 µM.

The record behind these values is ChEMBL document CHEMBL1155708, “Isoaurostatin, a novel topoisomerase inhibitor produced by Thermomonospora alba” (J Nat Prod, 2001).
